Screening data from PubChem.
TRAIL sens C8 = sensitizes caspase-8 expressing cells to TRAIL. actives 1% (n = 360,000). inhibition (viability loss, TRAIL sensitization), % at 10 µM. NB7+C8 cells + TRAIL, ATPlite viability luminescence. AID 624354;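 active = compounds causing at least 50% loss of cell viability in the single-dose screen, relative to plate controls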
PPC-1+TRAIL kill = kills PPC-1 cancer cells in the presence of TRAIL. actives 0.41% (n = 220,000). cell killing (% activity), % at 4 µM or 5 µM. PPC-1 cells + TRAIL, ATPLite viability luminescence;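 active = cell killing above 50% in the first pass at 4 µM, then a duplicate retest at 5 µM averaging 50% or more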;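 note: plate controls were cells with TRAIL plus DMSO for no effect and medium-only wells lacking cells for full effect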
HSP90 inh = HSP90 refolding inhibition in rabbit reticulocyte lysate; luciferase refolding luminescence, 3 h; inhibition, % at 5.6 µM; actives 0.91% (n = 290,000); AID 1789;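 active = inhibition above the screen-wide mean plus 3 SD, computed separately per campaign, cut at about 16% in these data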;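 note: 0% = DMSO wells and 100% = 60 µM geldanamycin wells; inhibitors lower the luminescence because luciferase stays unfolded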
FLuc inhib CS = Photinus pyralis luciferase inhibition counter-screen; P08659; ATPLite firefly luciferase biochemical luminescence, 10 min; inhibition, % at 10 µM; actives 1.5% (n = 200,000); AID 1006;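 active = inhibition above about 50% when tested at 10 µM, limit read from the data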
Target sequence (P08659 whole entry, looked up): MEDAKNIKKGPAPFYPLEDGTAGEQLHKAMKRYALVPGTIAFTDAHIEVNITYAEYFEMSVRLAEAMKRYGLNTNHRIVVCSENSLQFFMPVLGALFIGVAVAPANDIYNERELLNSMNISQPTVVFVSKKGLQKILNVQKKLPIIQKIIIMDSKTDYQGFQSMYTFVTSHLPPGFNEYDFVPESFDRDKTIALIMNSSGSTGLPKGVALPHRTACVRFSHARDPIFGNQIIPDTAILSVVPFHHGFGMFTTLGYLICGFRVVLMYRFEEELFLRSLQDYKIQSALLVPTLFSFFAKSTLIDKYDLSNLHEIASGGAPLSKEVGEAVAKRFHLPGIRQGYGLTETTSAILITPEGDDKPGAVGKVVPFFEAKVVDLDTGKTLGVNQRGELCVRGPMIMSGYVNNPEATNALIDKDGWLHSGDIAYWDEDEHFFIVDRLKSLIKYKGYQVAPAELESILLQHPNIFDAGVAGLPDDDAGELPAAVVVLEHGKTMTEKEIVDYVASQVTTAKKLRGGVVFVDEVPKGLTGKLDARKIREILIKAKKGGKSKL
FLuc stim CS = firefly luciferase counter-screen for stimulation assays | P08659 | ATPlite luciferase biochemical, luminescence, 10 min; 0 = ATP-free wells, 1 = DMSO control | activation factor at 10 µM | 200,000 tested, under 10 active;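 active = luciferase activation factor, scaled between plate controls, of at least 2 with compound at 10 µM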
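Material: luciferase plus luciferin reagent, cell-free. Medium: PBS buffer for ATP. Also added: ATP substrate, dispensed from a 10.24 µM working solution in PBS. Doses: test compounds dosed from 2 mM stocks in 100% DMSO. Incubation: 10 min post-reagent at room temperature. Technique: light output (luminescence). Read-out basis: luminescence gain marking luciferase activators.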
PPC1 cytotox = kills PPC-1 cells; shares compounds with PPC-1+TRAIL kill; PPC-1 viability, ATPlite luminescence, overnight; cytotoxicity, % at 5 µM; actives 50% (n = 1,200);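 active = reconfirmed compounds whose average cytotoxicity reaches 50% or more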;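 note: 0% = DMSO-treated cells and 100% = wells holding medium but no cells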
HSP90 confirm = confirmation of HSP90 inhibitors; shares compounds with HSP90 inh; rabbit reticulocyte lysate, luciferase refolding luminescence, 3 h; inhibition, % at 5.9 µM; actives 64% (n = 2,300); AID 1846; in the data active = inhibition above about 18%;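 note: 0% = vehicle wells and 100% = reference inhibitor wells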
FLuc counter = counter-screen for HSP90 inhibitors: inhibitors of firefly luciferase; inhibition, % at 5.9 µM; purified native firefly luciferase, luminescence; actives 48% (n = 2,300); shares compounds with HSP90 inh;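 active = inhibition above the mean inhibition of all tested sample wells plus 3 SD, cut at about 10% in these data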;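 note: 0% = DMSO with luciferase and 100% = wells lacking luciferase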
* marks the source's active call; other numbers are inactive results; nt = not tested or not shown. An excerpt weighted towards active compounds, which were near 2% of everything screened.

SMILES	TRAIL sens C8	PPC-1+TRAIL kill	HSP90 inh	FLuc inhib CS	FLuc stim CS	PPC1 cytotox	others
COC(=O)C1=C(N)Oc2cc(C)n(CCCn3ccnc3)c(=O)c2C1c1cccc(Cl)c1 (stereo unspecified)	-7	7	nt	0	1	-1
CCn1c(-c2ccccc2)c(C(=O)CCl)c2ccccc21	5	4	-2	-7	1.1	nt
Cn1c(/C=C/c2ccccc2)nc2ccccc2c1=O	-8	nt	2	nt	nt	nt
COc1ccc(C(=O)N/N=C/c2sc3ccccc3c2O)cc1	48	38	15	35	0.6	nt
CCOC(=O)[C@]12CCC=C1N(Cc1ccccc1)C(=O)[C@H](CC(=O)NCCC(C)C)C2	4	nt	nt	nt	nt	nt
CCN(CC)c1ccc(N=Cc2ccc(N(CC)CC)cc2O)cc1	18	13	6	-6	1.1	6
NC(=O)c1ccsc1NC(=O)c1ccc(N2CCCC2=O)cc1	80*	77*	12	93*	0.1	74*
Cc1ccc(C(=O)N/N=C2\CCCc3ccccc32)c(C)c1	34	31	-4	47	0.5	nt
COc1ccc2nc(SCC(C)=O)c(C#N)cc2c1	37	-4	-6	13	0.9	2
CCOC(=O)[C@]12CCC=C1N(Cc1ccc(Cl)cc1Cl)C(=O)[C@H](CC(=O)N1CCC(c3ccccc3)CC1)C2	12	nt	nt	nt	nt	nt
Cc1csc(N/N=C/c2ccccn2)n1	73*	39	48*	92*	0.1	32	HSP90 confirm=53*;FLuc counter=38*
c1ccc(-n2nnc3c(N4CCOCC4)ncnc32)cc1	66*	44	30*	84*	0.2	46	HSP90 confirm=66*;FLuc counter=55*
COc1ccc(Cc2c(C3CCCCC3)nc3c(C)cc(Br)cn23)c(C)c1	1	nt	nt	nt	nt	nt
CC(C)c1ccc2oc(-c3ccc(N)cc3)nc2c1	80*	68*	23*	88*	0.1	72*	HSP90 confirm=50*;FLuc counter=46*
COc1ccc(-c2nsc3c(N4CCCCC4C)ncnc23)cc1 (stereo unspecified)	78*	77*	78*	91*	0.1	79*	HSP90 confirm=83*;FLuc counter=80*
Cc1cccc(N2CCN(C(=O)c3ccc(S(=O)(=O)N(C)c4ccccc4)cc3)CC2)c1C	13	nt	nt	nt	nt	nt
Cc1ccc(C(=O)OC(C)C(=O)Nc2ccc3c(c2)OCO3)c(O)c1 (stereo unspecified)	-6	nt	nt	nt	nt	nt
Clc1ccc(/C=C/c2nc3ccccc3[nH]2)cc1	88*	87*	35*	96*	0	86*	HSP90 confirm=69*;FLuc counter=63*
COC(=O)c1ccc(Nc2nc(C)cc(=O)[nH]2)cc1	-4	3	-1	0	1	15
CCn1c(-c2ccc(N(C)C)cc2)nc2ccccc21	65*	60*	6	85*	0.2	60*
COc1cccc(C(=O)Nc2ccc(NC(=O)C(C)(C)C)cn2)c1	77*	71*	33*	88*	0.1	73*	HSP90 confirm=48*;FLuc counter=37*
COc1cc(-c2nc3ccccc3s2)ccc1O	9	13	3	23	0.8	nt
Cc1cc(C)nc(N/N=C/C2=C(N3CCOCC3)C(=C\c3ccc(Cl)cc3)/CC2)n1	14	16	2	-8	1.1	nt
CCCCNC(=O)CCC(=O)Nc1ccc2nc(N3CCC(C)CC3)cc(C)c2c1	-7	-1	2	5	1	8
COc1ccc(/C=C(\C#N)C(=O)N2CCOCC2)cc1Br	-32	-5	0	-2	1	nt
SMILES	TRAIL sens C8	PPC-1+TRAIL kill	HSP90 inh	FLuc inhib CS	FLuc stim CS	PPC1 cytotox	others
O=C(Nc1ccccc1NS(=O)(=O)c1ccc(F)cc1)C1CCC1	2	6	0	-7	1.1	11
Cc1cc2nc3ccc(=[N+](C)C)cc-3sc2cc1N	51*	72*	82*	nt	nt	72*	HSP90 confirm=89*;FLuc counter=38*
CS(=O)(=O)c1ccc(C(=O)OCC(=O)NC23CC4CC(CC(C4)C2)C3)cc1[N+](=O)[O-]	-5	-8	1	-16	1.2	-10
COc1ccc(C(=O)N=c2nc3ccccn3s2)cc1	91*	90*	3	97*	0	90*
CSc1ccc(/C=C/C(=O)Nc2ccccc2)cc1	58*	64*	23*	83*	0.2	66*	HSP90 confirm=71*;FLuc counter=67*
Cc1ccc(Cl)cc1NC(=S)N(CCN(C)C)C(C)c1ccccn1 (stereo unspecified)	-2	31	-2	-8	1.1	nt
COc1ccc(N(C(C)C(=O)NC2CCCCCC2)S(C)(=O)=O)cc1 (stereo unspecified)	4	0	-1	-8	1.1	-1
Cc1cc(O)cc(C)c1NS(=O)(=O)c1ccc2ccccc2c1	4	nt	1	nt	nt	nt
C=CCn1c(N)cc(=O)nc1SC(C)C(=O)Nc1cccc2ccccc12 (stereo unspecified)	-2	15	0	-4	1	4
COc1cc(/C=C(/C#N)c2nc3ccccc3[nH]2)ccc1OCC(=O)Nc1ccccc1C	87*	19	-2	-2	1	-2
CC(C)c1ccc(-c2nc3ccccc3s2)cc1	93*	91*	84*	nt	nt	92*	HSP90 confirm=98*;FLuc counter=94*
O=C(N/N=C/c1ccncc1)c1ccccn1	0	nt	2	nt	nt	nt
CCN(c1ccccc1)c1nc(=O)c2cccnc2s1	-10	13	5	-5	1.1	nt
CCc1nc(CN2CCCC(C(=O)c3ccc4c5c(cccc35)CC4)C2)c(C)[nH]1 (stereo unspecified)	18	13	2	-5	1.1	17
CC(C)Oc1ccc(CN2CCC2(C)C(=O)Nc2ccc(Cl)c(Cl)c2)cc1 (stereo unspecified)	16	nt	nt	nt	nt	nt
COc1cccc(-c2nc3ccccc3s2)c1O	73*	61*	17*	87*	0.1	64*	HSP90 confirm=38*;FLuc counter=32*
COc1ccc(Br)cc1/C=N/NC(=O)c1ccc(COc2ccc3c(c2)CCC3)o1	-5	-1	10	-6	1.1	nt
O=C(CCn1cnc2ccccc2c1=O)Nc1cccc(Cl)c1	10	-18	0	-7	1.1	-35
O=C(N/N=C/c1ccc(OC(F)F)cc1)c1cccc(S(=O)(=O)N2CCOCC2)c1	-8	16	0	-2	1	nt
CC(C)(C)C(=O)N1CCc2cc(-c3csc(N)n3)ccc21	87*	82*	57*	96*	0	83*	HSP90 confirm=76*;FLuc counter=70*
CCCCOc1ccc(C(=O)Nc2cc(C)c(OCC(=O)N3CCOCC3)c(C)c2)cc1	12	19	-3	44	0.6	nt
O=C(CSc1ncccc1-c1nc2ccccc2[nH]1)NCc1ccco1	3	2	1	6	0.9	nt
CCCCCCCCCn1c2c(c(=N)c3c1CCC3)CCC2	77*	42	-2	-7	1.1	44
CN(C)c1ncccc1-c1nc2ccccc2s1	-2	-8	1	-3	1	nt
Cn1nc(C(=O)NCCc2ccc(S(N)(=O)=O)cc2)c2ccccc2c1=O	6	-9	2	nt	nt	nt
O=C(Oc1ccc[nH]c1=O)c1cc([N+](=O)[O-])cc([N+](=O)[O-])c1	3	9	13	nt	nt	nt	HSP90 confirm=5;FLuc counter=2
CCN1C(=O)C2(C(C#N)=C(N)Oc3cc(C)oc(=O)c32)c2ccccc21 (stereo unspecified)	5	-10	4	0	1	2
CN(C)C(=O)c1ccccc1NC(=O)Cc1cccc2ccccc12	-14	nt	-1	nt	nt	nt
CCNC(=O)CN(c1ccccc1)S(=O)(=O)c1ccc(Cl)cc1	-4	-4	-1	-7	1.1	1
